The source of these data is article PMC9159088 (Chemical Science, 2022).

Data set [1] concerns human normal fibroblast (08C0015). The data set is described as follows: Cell based selectivity assay. The settings on record: 08C0015, 24 h treatment.
In a further data set the target is T1, α-hGMII (Homo sapiens, UniProt Q16706).
T1 sequence (Q16706 1-1144): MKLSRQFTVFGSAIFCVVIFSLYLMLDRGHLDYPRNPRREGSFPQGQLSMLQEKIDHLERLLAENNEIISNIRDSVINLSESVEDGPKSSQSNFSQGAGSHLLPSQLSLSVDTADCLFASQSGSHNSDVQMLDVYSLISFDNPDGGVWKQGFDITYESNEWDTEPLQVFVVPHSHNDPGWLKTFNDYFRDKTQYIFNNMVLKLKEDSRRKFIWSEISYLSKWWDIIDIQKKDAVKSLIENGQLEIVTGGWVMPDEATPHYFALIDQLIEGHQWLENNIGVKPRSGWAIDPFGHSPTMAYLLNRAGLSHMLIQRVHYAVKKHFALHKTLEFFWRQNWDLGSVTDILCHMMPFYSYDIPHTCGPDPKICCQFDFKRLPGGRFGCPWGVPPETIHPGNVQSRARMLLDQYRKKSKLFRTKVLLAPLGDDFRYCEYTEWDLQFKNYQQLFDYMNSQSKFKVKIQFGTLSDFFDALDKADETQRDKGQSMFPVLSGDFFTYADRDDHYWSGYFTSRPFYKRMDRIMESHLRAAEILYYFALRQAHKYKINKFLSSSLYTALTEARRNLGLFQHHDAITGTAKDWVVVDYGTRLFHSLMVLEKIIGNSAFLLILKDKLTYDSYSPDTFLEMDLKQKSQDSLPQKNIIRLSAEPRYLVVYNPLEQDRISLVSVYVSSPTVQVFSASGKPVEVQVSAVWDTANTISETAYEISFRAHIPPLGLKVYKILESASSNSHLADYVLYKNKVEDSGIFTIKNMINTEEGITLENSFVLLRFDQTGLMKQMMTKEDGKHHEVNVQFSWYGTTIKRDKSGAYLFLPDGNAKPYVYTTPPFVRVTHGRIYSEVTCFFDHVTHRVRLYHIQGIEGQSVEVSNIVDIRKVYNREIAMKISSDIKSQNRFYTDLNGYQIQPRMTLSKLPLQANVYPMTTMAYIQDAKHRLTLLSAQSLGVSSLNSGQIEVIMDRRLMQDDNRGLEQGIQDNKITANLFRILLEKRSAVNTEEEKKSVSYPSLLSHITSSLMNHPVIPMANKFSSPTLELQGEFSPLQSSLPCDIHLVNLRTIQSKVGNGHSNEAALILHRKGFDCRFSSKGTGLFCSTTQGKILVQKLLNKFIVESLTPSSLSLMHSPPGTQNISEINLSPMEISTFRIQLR
The data set is described as follows: Glycan-based. The class given is biochemical. The settings on record: SI = (α-hLM IC50)/(α-hGMII IC50), oligosaccharide substrates. A digest of the protocol:
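The substrate for human Golgi α-mannosidase II was 2-aminobenzamide-labelled GlcNAcMan5GlcNAc2 (GlcNAcMan5-2AB), with LNnT-2AB as internal standard. Enzyme, substrate and test compound (0, 0.3, 0.1, 0.03 μM) were incubated 24 h at 37 °C. Remaining substrate was measured by UPLC fluorescence as the peak area ratio of substrate to internal standard. Ki was taken from a Lineweaver–Burk plot. SI used lysosomal α-mannosidase IC50, run the same way with Man5-2AB substrate and NA2-2AB standard.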

In data set [2] the target is T2, human Golgi α-mannosidase II (α-hGMII) (Homo sapiens, UniProt Q16706).
T2 sequence (Q16706 1-1144): T1 sequence (Q16706 1-1144)
The data set can be described thus: 4-MU-based enzyme inhibition study, wild-type α-hGMII. The class given is biochemical. The settings on record: SI = (α-hLM Ki)/(α-hGMII Ki), Man-α-4MU substrate.

A further data set is described as follows: Serum biochemistry assay. The class given is in vivo, NOD-SCID mice. To be noted: 30 mg kg−1 ip. twice a week. Put shortly: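 Huh7 cells (5 × 106) implanted subcutaneously into left and right flanks of NOD-SCID mice. From day 7 after inoculation, test compound or reference drug given ip at 30 mg kg−1 twice a week for 34 days; bodyweight monitored. Serum AST, ALT, total bilirubin, creatinine and BUN measured for hepatorenal toxicity; significance set at P < 0.05.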

In another data set the test system is Huh7 xenograft tumors. The data set can be described thus: Mice xenograft model of HCC. Format: in vivo, NOD-SCID mice. To be noted: 30 mg kg−1 ip. twice a week.

The structures appear in SMILES notation.

In the case of `O[C@H]1[C@H]2[C@H](O)CCCN2C[C@H]1O` [sw, swainsonine], the “increase of relative intensity of overall Man2-9GlcNAc compared to the control group” value in data set [1] is on record as “about 5 fold”. The “SI: selectivity index (glycan based)” value at α-hGMII was determined as 5. For the same compound, the “SI: selectivity index” value in data set [2] is given as 4.6.

Take `CNC(=O)c1cc(Oc2ccc(NC(=O)Nc3ccc(Cl)c(C(F)(F)F)c3)cc2)ccn1` [Sorafenib, sorafenib]: the “side effects (hepatotoxicity and nephrotoxicity)” value in the data set “Serum biochemistry assay” is “no serious side effects including hepatotoxicity and nephrotoxicity were observed”. In the data set on Huh7 xenograft tumors, the “signs of harm / body weight during treatment” value is reported as “neither mice injected with 8b-3 nor sorafenib exhibited signs of harm or decreased body weight”. Besides, the “tumor growth compared to the control” value with Huh7 xenograft tumors (P < 0.05) is “significant reduction in tumor growth”.
